From ChEMBL document CHEMBL3232728, “Synthesis, molecular docking and biological evaluation of metronidazole derivatives containing piperazine skeleton as potential antibacterial agents” (Bioorg Med Chem, 2014)
Converted amounts (≈) assume the structure as drawn.

Columns and labels:
Bacillus subtilis = test: Antibacterial activity against Bacillus subtilis ATCC 530 after 24 hrs by two-fold serial dilution method; assay type: functional; settings: ATCC 530, 24 h
Summary of the method: (§1)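 Run in Mueller-Hinton medium, read by MTT method, with compounds tested in nutrient broth (NB) by two-fold serial dilution. Seeded broth containing microbial spores was prepared in NB from 24 h old cultures grown on nutrient agar.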

Staphylococcus aureus = test: Antibacterial activity against Staphylococcus aureus ATCC 25923 after 24 hrs by two-fold serial dilution method; assay type: functional; settings: ATCC 25923, 24 h; summary of the method: as §1
Escherichia coli = test: Antibacterial activity against Escherichia coli ATCC 25922 after 24 hrs by two-fold serial dilution method; assay type: functional; settings: ATCC 25922, 24 h; summary of the method: as §1
Pseudomonas aeruginosa = test: Antibacterial activity against Pseudomonas aeruginosa ATCC 27853 after 24 hrs by two-fold serial dilution method; assay type: functional; settings: ATCC 27853, 24 h; summary of the method: as §1
[1] = Inhibition of Staphylococcus aureus TyrRS compound preincubated for 10 mins by liquid scintillation counting in presence of L-ring-3,5-[3H]tyrosine
[2] = Toxicity in RBC (unknown origin) assessed as hemolysis; assay type: cell-based; settings: erythrocyte

Row | Compound | MIC (Bacillus subtilis) [µg/mL] | MIC (Staphylococcus aureus) [µg/mL] | MIC (Escherichia coli) [µg/mL] | MIC (Pseudomonas aeruginosa) [µg/mL] | IC50 [1] [µM] | LC30 [2] [µg/mL]
1 | COc1cccc(N2CCN(CCn3c([N+](=O)[O-])cnc3C)CC2)c1 | 0.805 (≈ 2.33 µM) | 0.656 (≈ 1.9 µM) | > 50 | > 50 | 7.65 | > 10000
2 | Cc1ncc([N+](=O)[O-])n1CCN1CCN(c2ccccc2)CC1 | 1.55 (≈ 4.92 µM) | > 50 | > 50 | > 50 | 20.5 | > 10000
3 | Cc1ncc([N+](=O)[O-])n1CCN1CCN(c2ccc(F)cc2)CC1 | > 50 | > 50 | > 50 | > 50 | 25.2 | > 10000
4 | Cc1ncc([N+](=O)[O-])n1CCN1CCN(c2cccc(Cl)c2Cl)CC1 | 14.4 (≈ 37.4 µM) | 11.1 (≈ 28.9 µM) | > 50 | > 50 | 13.6 | > 10000
5 | Cc1ncc([N+](=O)[O-])n1CCN1CCN(c2ccccc2Cl)CC1 | 0.142 (≈ 0.406 µM) | 0.203 (≈ 0.58 µM) | > 50 | > 50 | 0.0086 | > 10000
6 | Cc1ncc([N+](=O)[O-])n1CCN1CCN(c2ccccc2F)CC1 | > 50 | 17.1 (≈ 51.3 µM) | > 50 | > 50 | 23.4 | > 10000
7 | Cc1ncc([N+](=O)[O-])n1CCN1CCN(c2cccc(Cl)c2)CC1 | 2.57 (≈ 7.34 µM) | 1.8 (≈ 5.15 µM) | > 50 | > 50 | 10.5 | > 10000
8 | COc1ccccc1N1CCN(CCn2c([N+](=O)[O-])cnc2C)CC1 | 0.272 (≈ 0.787 µM) | 0.583 (≈ 1.69 µM) | > 50 | > 50 | 1.12 | > 10000
9 | Cc1ncc([N+](=O)[O-])n1CCN1CCN(c2cccc(C(F)(F)F)c2)CC1 | 3.29 (≈ 8.58 µM) | 18.1 (≈ 47.2 µM) | > 50 | > 50 | 15.3 | > 10000
10 | Cc1ccc(N2CCN(CCn3c([N+](=O)[O-])cnc3C)CC2)c(C)c1 | 4.31 (≈ 12.6 µM) | 1.61 (≈ 4.69 µM) | > 50 | > 50 | 12.6 | > 10000
11 | Cc1ncc([N+](=O)[O-])n1CCN1CCN(c2ccc(Cl)c(Cl)c2)CC1 | 6.83 (≈ 17.8 µM) | 11.6 (≈ 30.1 µM) | > 50 | > 50 | 16.2 | > 10000
12 | COc1ccc(N2CCN(CCn3c([N+](=O)[O-])cnc3C)CC2)cc1 | 0.033 (≈ 0.0955 µM) | 0.123 (≈ 0.356 µM) | > 50 | > 50 | 0.0067 | > 10000
13 | Cc1ncc([N+](=O)[O-])n1CCN1CCN(C(c2ccccc2)c2ccccc2)CC1 | 0.011 (≈ 0.0271 µM) | 0.003 (≈ 0.0074 µM) | > 50 | > 50 | 0.0024 | > 10000
14 | Cc1ncc([N+](=O)[O-])n1CCN1CCN(C(c2ccccc2)c2ccc(Cl)cc2)CC1 (configuration not stated) | 0.185 (≈ 0.421 µM) | 0.593 (≈ 1.35 µM) | > 50 | > 50 | 1.72 | > 10000
15 | Cc1ncc([N+](=O)[O-])n1CCN1CCN(C(c2ccc(F)cc2)c2ccc(F)cc2)CC1 | > 50 | > 50 | > 50 | > 50 | 25.8 | > 10000
16 | O=C(N[C@H](CO)[C@H](O)c1ccc([N+](=O)[O-])cc1)C(Cl)Cl [CHLORAMPHENICOL] | 0.078 (≈ 0.241 µM) | 0.178 (≈ 0.551 µM) | 0.064 (≈ 0.198 µM) | – | – | –
17 | CC1(C)S[C@@H]2[C@H](NC(=O)Cc3ccccc3)C(=O)N2[C@H]1C(=O)O [PENICILLIN G] | 0.335 (≈ 1 µM) | 1.02 (≈ 3.06 µM) | 22.8 (≈ 68.3 µM) | 18.6 (≈ 55.7 µM) | – | –
